Tested on: HEK-293T
Assay: Multiplex assay against HEK293T
Type: toxicity, cell-based
Details: human
Method in brief: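 Four dyes were applied at seeding to live cells: Hoechst33342, BioTracker Green Microtubule Cytoskeleton Dye, MitoTracker Red and Annexin V Alexa Fluor 680. Imaging after compound addition used a CQ1 microscope at 37°C and 5% CO2. CellPathfinder machine-learning gating then sorted cells into Hoechst high-intensity objects or normal cells, normal cells into healthy, pyknosed or fragmented nuclei, and pyknosed cells into mitotic or apoptotic, with tubulin, mitochondrial-mass and membrane-permeability phenotypes given as per cents of healthy-nucleus cells.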

[1] = 12 h, 1 µM, compound concentration 1 uM, replicate 1
[2] = 12 h, 1 µM, compound concentration 1 uM, replicate 2
[3] = 12 h, 10 µM, compound concentration 10 uM, replicate 1
[4] = 12 h, 10 µM, compound concentration 10 uM, replicate 2
[5] = 24 h, 1 µM, compound concentration 1 uM, replicate 1
[6] = 24 h, 1 µM, compound concentration 1 uM, replicate 2
[7] = 24 h, 10 µM, compound concentration 10 uM, replicate 1
[8] = 24 h, 10 µM, compound concentration 10 uM, replicate 2
[9] = 48 h, 1 µM, compound concentration 1 uM, replicate 1
[10] = 48 h, 1 µM, compound concentration 1 uM, replicate 2
[11] = 48 h, 10 µM, compound concentration 10 uM, replicate 1
[12] = 48 h, 10 µM, compound concentration 10 uM, replicate 2

Cc1onc(-c2ccccc2Cl)c1C(=O)N(C)c1ccc(Cl)cc1
Population Apoptotic (%) [1]: 35% | Population Fragmented Nuclei (%) [1]: 8% | Population Healthy Nuclei (%) [1]: 79% | Population Hoechst High Intensity Objects (%) [1]: 9% | Population Membrane Permeable-Phenotype (%) [1]: 0% | Population Mitochondria Different-Phenotype (%) [1]: 41% | Population Mitotic Cells (%) [1]: 64% | Population Normal (%) [1]: 90% | Population Pyknosed Nuclei (%) [1]: 12% | Population Tubulin-Different-Phenotype (%) [1]: 25% | Total Cell Count [1]: 375 | Population Apoptotic (%) [2]: 37% | Population Fragmented Nuclei (%) [2]: 3% | Population Healthy Nuclei (%) [2]: 84% | Population Hoechst High Intensity Objects (%) [2]: 6% | Population Mitochondria Different-Phenotype (%) [2]: 59% | Population Mitotic Cells (%) [2]: 62% | Population Normal (%) [2]: 93% | Total Cell Count [2]: 320 | Population Apoptotic (%) [3]: 38% | Population Fragmented Nuclei (%) [3]: 7% | Population Healthy Nuclei (%) [3]: 79% | Population Hoechst High Intensity Objects (%) [3]: 12% | Population Membrane Permeable-Phenotype (%) [3]: 0% | Population Mitochondria Different-Phenotype (%) [3]: 49% | Population Mitotic Cells (%) [3]: 61% | Population Normal (%) [3]: 87% | Population Pyknosed Nuclei (%) [3]: 13% | Population Tubulin-Different-Phenotype (%) [3]: 43% | Total Cell Count [3]: 357 | Population Apoptotic (%) [4]: 45% | Population Fragmented Nuclei (%) [4]: 4% | Population Healthy Nuclei (%) [4]: 80% | Population Hoechst High Intensity Objects (%) [4]: 6% | Population Mitochondria Different-Phenotype (%) [4]: 65% | Population Mitotic Cells (%) [4]: 54% | Population Normal (%) [4]: 93% | Population Pyknosed Nuclei (%) [4]: 14% | Population Tubulin-Different-Phenotype (%) [4]: 35% | Total Cell Count [4]: 330 | Population Apoptotic (%) [5]: 23% | Population Fragmented Nuclei (%) [5]: 9% | Population Healthy Nuclei (%) [5]: 81% | Population Hoechst High Intensity Objects (%) [5]: 5% | Population Membrane Permeable-Phenotype (%) [5]: 1% | Population Mitochondria Different-Phenotype (%) [5]: 21% | Population Mitotic Cells (%) [5]: 76% | Population Normal (%) [5]: 94% | Population Pyknosed Nuclei (%) [5]: 9% | Population Tubulin-Different-Phenotype (%) [5]: 14% | Total Cell Count [5]: 523 | Population Apoptotic (%) [6]: 42% | Population Fragmented Nuclei (%) [6]: 5% | Population Hoechst High Intensity Objects (%) [6]: 3% | Population Mitochondria Different-Phenotype (%) [6]: 44% | Population Mitotic Cells (%) [6]: 57% | Population Normal (%) [6]: 96% | Population Pyknosed Nuclei (%) [6]: 12% | Population Tubulin-Different-Phenotype (%) [6]: 18% | Total Cell Count [6]: 383 | Population Apoptotic (%) [7]: 45% | Population Fragmented Nuclei (%) [7]: 8% | Population Healthy Nuclei (%) [7]: 79% | Population Hoechst High Intensity Objects (%) [7]: 5% | Population Membrane Permeable-Phenotype (%) [7]: 1% | Population Mitochondria Different-Phenotype (%) [7]: 32% | Population Mitotic Cells (%) [7]: 54% | Population Normal (%) [7]: 94% | Population Pyknosed Nuclei (%) [7]: 12% | Population Tubulin-Different-Phenotype (%) [7]: 20% | Total Cell Count [7]: 478 | Population Apoptotic (%) [8]: 29% | Population Fragmented Nuclei (%) [8]: 7% | Population Healthy Nuclei (%) [8]: 82% | Population Hoechst High Intensity Objects (%) [8]: 3% | Population Membrane Permeable-Phenotype (%) [8]: 0% | Population Mitochondria Different-Phenotype (%) [8]: 47% | Population Mitotic Cells (%) [8]: 70% | Population Normal (%) [8]: 96% | Population Pyknosed Nuclei (%) [8]: 9% | Total Cell Count [8]: 413 | Population Apoptotic (%) [9]: 21% | Population Fragmented Nuclei (%) [9]: 14% | Population Healthy Nuclei (%) [9]: 79% | Population Hoechst High Intensity Objects (%) [9]: 2% | Population Membrane Permeable-Phenotype (%) [9]: 0% | Population Mitochondria Different-Phenotype (%) [9]: 11% | Population Mitotic Cells (%) [9]: 78% | Population Normal (%) [9]: 97% | Population Pyknosed Nuclei (%) [9]: 6% | Population Tubulin-Different-Phenotype (%) [9]: 9% | Total Cell Count [9]: 932 | Population Apoptotic (%) [10]: 31% | Population Fragmented Nuclei (%) [10]: 11% | Population Healthy Nuclei (%) [10]: 82% | Population Membrane Permeable-Phenotype (%) [10]: 1% | Population Mitochondria Different-Phenotype (%) [10]: 23% | Population Mitotic Cells (%) [10]: 68% | Population Pyknosed Nuclei (%) [10]: 5% | Population Tubulin-Different-Phenotype (%) [10]: 12% | Total Cell Count [10]: 620 | Population Apoptotic (%) [11]: 33% | Population Fragmented Nuclei (%) [11]: 14% | Population Healthy Nuclei (%) [11]: 76% | Population Hoechst High Intensity Objects (%) [11]: 3% | Population Membrane Permeable-Phenotype (%) [11]: 1% | Population Mitochondria Different-Phenotype (%) [11]: 16% | Population Mitotic Cells (%) [11]: 66% | Population Normal (%) [11]: 96% | Population Pyknosed Nuclei (%) [11]: 8% | Population Tubulin-Different-Phenotype (%) [11]: 15% | Total Cell Count [11]: 755 | Population Apoptotic (%) [12]: 20% | Population Fragmented Nuclei (%) [12]: 12% | Population Healthy Nuclei (%) [12]: 81% | Population Membrane Permeable-Phenotype (%) [12]: 0% | Population Mitochondria Different-Phenotype (%) [12]: 25% | Population Mitotic Cells (%) [12]: 79% | Population Pyknosed Nuclei (%) [12]: 6% | Population Tubulin-Different-Phenotype (%) [12]: 16% | Total Cell Count [12]: 652
